Data from PMC2899701 (Lipids, 2009).
≈ marks a conversion by molar mass, not a printed value. Read-outs that look alike come from different tables or passages of the source.

What was measured:
[1] = test system: L. donovani promastigotes; type: cell-based, Leishmania donovani (MHOM/ET67/L82 strain); conditions: for L. donovani promastigotes EC50: 48 h incubation, fatty acids in DMSO 0.6 to 25 μg/ml; for Therapeutic index IC50/EC50: IC50 murine macrophages / EC50 L. donovani promastigotes; for Effectiveness towards L. donovani (in words): promastigotes; for EC50: 48 h, read-out: L. donovani promastigotes EC50
In short: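 L. donovani MHOM/ET67/L82 promastigotes propagated in defined medium 199 with 10% heat-inactivated FCS, penicillin (50 U/ml) and streptomycin (50 µg/ml). Cultures given test fatty acids in DMSO over 0.6 to 25 µg/ml for 48 h. Cell population counted by Coulter counter; IC50/EC50 derived from the concentration series.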

[2] = test system: Murine macrophages (RAW 264.7); test: Toxicity to murine macrophages; type: cell-based; conditions: for Murine macrophages IC50: RAW 264.7, 48 h incubation, alamarBlue; for IC50: RAW264.7, 48 h, read-out: Murine macrophages IC50
In short: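 RAW 264.7 murine macrophages grown at 37 °C in RPMI 1640 with 10% FCS, penicillin (50 U/ml) and streptomycin (50 µg/ml). Cells exposed 48 h to a range of test compound concentrations (0.3 to 100 µg/ml, DMSO vehicle). Viability read with alamarBlue dye per manufacturer's protocol; IC50 derived from concentration series.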

[3] = test system: L. donovani promastigotes; conditions: at levels of 100 μg/mL; cited from earlier work
[4] = test system: L. donovani promastigotes; conditions: cited from earlier work
[5] = biological target: leishmania DNA topoisomerase IB (LdTopIB) (Leishmania donovani, UniProt A0A3Q8IHS4+Q8WQM6); test: DNA relaxation assay with recombinant LdTopIB; type: biochemical; conditions: concentrations as high as 1mM (gel not shown)

## CCCCCCCCCCCCCCCCOP(=O)([O-])OCC[N+](C)(C)C [miltefosine]
[1]; Leishmania donovani, read-out: IC50 against L. donovani
  IC50: 790 nM
[2]; Mus musculus, RAW264.7, read-out: EC50 against murine macrophages
  EC50: 1950 nM

## CCCCCCCCCCCCCCCC(=O)O [n-hexadecanoic acids, n-hexadecanoic acid]
[3]
  Inhibition of the motility of L. donovani promastigotes (in words): inhibited the motility

## CCCCCCCCCC/C=C\CCCCC(=O)O [Compound 6a, (6Z)-Heptadecenoic acid]
[1]
  L. donovani promastigotes EC50: > 25 µg/mL
[2]
  Murine macrophages IC50: 11.86 ± 1.63 µg/mL

## CCCCCCCC/C=C\CCCCCCCC(=O)O [oleic acid]
[4]
  MIC against L. donovani promastigotes: 90 µM (≈ 25.4 µg/mL)
[3]
  Inhibition of the motility of L. donovani promastigotes (in words): had no effect

## CCCCCCCCCCCCC/C=C\CCCCC(=O)O [Compound 6b, (6Z)-Icosenoic acid]
[1]
  L. donovani promastigotes EC50: 5.67 ± 1.07 µg/mL
  Therapeutic index IC50/EC50: 4.97
[1]; listed as (6Z)-icosenoic acid
  L. donovani promastigotes EC50: 5 to 6 µg/mL
[2]
  Murine macrophages IC50: 28.20 ± 7.54 µg/mL

## CCCCCCCCCCCCCCCCCCCC(=O)O [Icosanoic (20:0), n-icosanoic acid]
[1]
  L. donovani promastigotes EC50: > 25 µg/mL
  Effectiveness towards L. donovani (in words): not effective
[5]
  Inhibition of the LdTOPIB enzyme (in words): did not inhibit the enzyme
[2]
  Murine macrophages IC50: 21.93 ± 2.61 µg/mL

## CCCCCCCCCC(=O)O [n-Decanoic acid]
[4]
  MIC against L. donovani promastigotes: 1390 µM (≈ 239 µg/mL)
[3]
  Inhibition of the motility of L. donovani promastigotes (in words): inhibited the motility

## CCCCCCCCCCCCCC#CCCCCC(=O)O [Compound 1b, 6-Icosynoic acid]
[1]
  Therapeutic index IC50/EC50: 4.82
[1]; Leishmania donovani
  EC50: 1.11 ± 0.28 µg/mL (≈ 3.6 µM)
[2]; Mus musculus
  IC50: 5.35 ± 2.14 µg/mL (≈ 17.3 µM)

## CCCCCCCCCCCCCCCCC(=O)O [Heptadecanoic (17:0), n-heptadecanoic acid]
[1]
  L. donovani promastigotes EC50: > 25 µg/mL
  Effectiveness towards L. donovani (in words): not effective
[5]
  Inhibition of the LdTOPIB enzyme (in words): did not inhibit the enzyme
[2]
  Murine macrophages IC50: 14.18 ± 7.48 µg/mL

## CCCCCCCCCCCC(=O)O [n-dodecanoic, n-dodecanoic acid]
[3]
  Inhibition of the motility of L. donovani promastigotes (in words): inhibited the motility

## CCCCCCCCCCCCCCCCCC(=O)O [octadecanoic acid]
[4]
  MIC against L. donovani promastigotes: 180 µM (≈ 51.2 µg/mL)

## CCCCCCCCCCC#CCCCCC(=O)O [Compound 1a, 6-Heptadecynoic acid]
[1]
  Therapeutic index IC50/EC50: 0.85
[1]; Leishmania donovani
  EC50: 6.67 ± 1.42 µg/mL (≈ 25 µM)
[2]; Mus musculus
  IC50: 5.66 ± 0.92 µg/mL (≈ 21.2 µM)
